Assay outcomes deposited in PubChem by Johns Hopkins Ion Channel Center.
Kir21 inh = Kir2.1 (mouse) channel inhibition; AID 1672; P35561; B-score at 10 µM; HEK293-Kir2.1, FluxOR thallium flux fluorescence; active compounds read low; 0.85% of 310,000 active;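 active = fluorescence ratio B-score at or below minus 3 SD of library scores, with starting-brightness B-score within 2 SD, cut at about -4.2 in these data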;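 note: channel flux triggered by added potassium and thallium sulfate stimulus; B-score of peak minus minimum fluorescence over baseline after thallium stimulus; more negative B-score means stronger Kir2.1 block with less thallium influx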
KCNQ1 pot = potentiators or activators of human KCNQ1 potassium channel; P51787; CHO-K1 KCNQ1, thallium flux FluxOR fluorescence; active compounds read high; B-score at 10 µM; 0.35% of 310,000 active;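 active = fluorescence ratio B-score, a plate-corrected score, at least three library SD, with initial intensity B-score within 5 SD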
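assay system = KCNQ1-transfected CHO-K1 cells | medium = assay buffer with matched DMSO | probe or stimulus = depolarizing K+/Tl+ stimulus, K2SO4 and Tl2SO4 each 12.5 mM in 5x stock | dosing = single dose | incubation = dye 90 min, compound 20 min, room temperature | detection = kinetic FluxOR fluorescence, 10 s baseline plus 110 s post-stimulus | evaluation = ratio B score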
KCNK3 inh = human KCNK3 channel inhibition, primary screen; 0.84% of 340,000 active; CHO-KCNK3 thallium flux, FluxOR fluorescence; active compounds read low; B-score at 10 µM; AID 602410;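 active = B-score under library mean minus 4 SD, starting fluorescence ratio at most library mean plus 5 SD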;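 note: more negative B-score means stronger inhibition of thallium flux through KCNK3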
KCNK9 inh-1 = inhibitors of human KCNK9 two-pore domain potassium channel | Q9NPC2 | HEK293 KCNK9, FluxOR thallium flux fluorescence; active compounds read low | B-score at 10 µM | 1.2% of 310,000 active | AID 488922;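 active = ratio B-score over 3 SD below the library mean, with starting fluorescence within 5 SD of its mean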;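 note: negative B-score means less thallium flux so channel inhibition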
KCNQ1 block = inhibitors of human KCNQ1 potassium channel; AID 2642; CHO-K1 KCNQ1, FluxOR thallium flux fluorescence; active compounds read high; B-score at 10 µM; P51787; 1.3% of 310,000 active;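 active = compounds whose thallium flux B-score, printed positive for inhibition, exceeds three library SD while starting fluorescence stays within three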;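 note: channel opened by potassium depolarization with thallium stimulus after 20 min compound exposure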
hERG rescue = hERG (human) protection from proarrhythmic block | Q12809 | CHO-hERG, FluxOR thallium flux, dofetilide IC70 present | activation (rescue from dofetilide block), less the hit threshold, % at 10 µM | 0.51% of 310,000 active;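 active = activation above the mean of controls blocked by dofetilide plus 5 SD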;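 note: thallium influx through hERG after potassium depolarization seen as dye fluorescence rise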
hERG ctr = hERG (human) inhibition as Kir2.1 counter-screen. shares compounds with Kir21 inh. hERG-expressing cells, thallium flux. inhibition, % at 10 µM. 20% of 320 active;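 note: host cells are CHO cells stably expressing hERG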
KCNK9 inh-2 = human KCNK9 off-target activity of Kir2.1 blockers; AID 2329; inhibition, % at 10 µM; shares compounds with Kir21 inh; 5% of 320 active; KCNK9-expressing cells, ion flux inhibition
Kir21 ephys inh = blocks mouse Kir2.1 current in automated electrophysiology; shares compounds with Kir21 inh; Kir2.1 cells, automated patch-clamp current inhibition; inhibition, % at 25 µM; 71% of 320 active; AID 463252
KCNQ1 inh valid = reconfirmed blocker of the human KCNQ1 potassium channel. shares compounds with KCNQ1 block. KCNQ1 cell line, FluxOR thallium flux fluorescence. inhibition, % at 10 µM. 93% of 1,600 active. AID 588353;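 active = primary screen active, with duplicate mean exceeding buffer control mean plus 3 SD of buffer wells, cut at about 28% in these data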
CHO Tl flux = counter-screen for KCNQ1 inhibitors: effect in parental CHO cells; shares compounds with KCNQ1 block; parental CHO-K1, FluxOR thallium flux fluorescence ratio; active compounds read low; zero means no signal rise above baseline; fluorescence ratio (Tl flux) at 10 µM; 21% of 1,600 active; AID 588366;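 active = mean of duplicate thallium-flux fluorescence ratios in parental host cells more than 5 SD below the buffer control mean, cut at about 0.38 in these data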;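 note: ratio is peak minus minimum fluorescence divided by baseline fluorescence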
KCNQ1 ephys val = human KCNQ1 inhibition validated by electrophysiology. AID 624120. calls only at 10 µM. KCNQ1-CHO cells, automated patch clamp current. shares compounds with KCNQ1 block. 20% of 490 active;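 active = KCNQ1 current drop exceeding 3 SD of negative control wells, seen in both duplicate runs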;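 note: steady state current during a 2 s step from -80 to +40 mV; negative values mean current inhibition and positive values mean potentiation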
KCNQ2 inh = selectivity of KCNQ1 inhibitors: inhibition of rat KCNQ2 channel | inhibition, % at 10 µM | 71% of 1,600 active | shares compounds with KCNQ1 block | AID 651746 | KCNQ2 cells, FluxOR thallium flux fluorescence;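 active = mean percent inhibition of the KCNQ2 thallium signal more than 5 SD above the buffer-only control wells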;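 note: KCNQ2 expressed in CHO cells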
KCNQ1 KCNE1 spec = human KCNQ1/KCNE1 inhibition in KCNQ1 specificity screen; shares compounds with KCNQ1 block; AID 652147; KCNQ1/KCNE1 cells, FluxOR thallium flux fluorescence; inhibition, % at 10 µM; 77% of 1,600 active;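 active = mean percent inhibition of duplicate wells above the buffer-only control mean plus 3 SD of those controls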
KCNK3 inh conf = confirmation of human KCNK3 two-pore domain potassium channel inhibitors. 99% of 2,400 active. ratio percent of control, % at 10 µM. CHO-KCNK3 thallium flux, FluxOR fluorescence; 0% buffer, 100% carvedilol maximal block. shares compounds with KCNK3 inh;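 active = ratio percent of control, averaged over triplicates, above buffer control mean plus 5 SD, cut at about 64% in these data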;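 note: ratio is the fluorescence rise from min to max over baseline after thallium stimulus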
KCNK3 uninduced = counter-screen for KCNK3 inhibitors: effect in non-induced cells | shares compounds with KCNK3 inh | non-induced KCNK3 parental cells, FluxOR thallium flux; active compounds read low | 40% of 2,400 active | thallium flux ratio (lower = more inhibition) at 10 µM | AID 651747;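 active = thallium flux ratio, averaged over three wells, more than 5 SD below the buffer control mean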;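 note: host cells are CHO cells without KCNK3 induction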
Large screens that a line does not name were inactive (follow-up assays come after a bar, where shown). Sampled rows, rich in hits. Any-hit rate of the full collection: about 3.8%. Unless noted, the rule behind the calls is not given here.

COc1ccc(NC(C)C(=O)Nc2ccc(C#N)cc2)cc1Cl (stereo not drawn)	none
N#Cc1nc(Cc2cccc3ccccc23)oc1N1CCOCC1	none
Cc1ccc(Cl)cc1N1CCN(C(=O)c2cc3c(=O)n(C)c4ccccc4c3n2C)CC1	KCNK3 inh -16, KCNQ1 block 15 | KCNQ1 inh valid 120 | CHO Tl flux inactive | KCNQ1 ephys val inactive | KCNQ2 inh 126% | KCNQ1 KCNE1 spec inactive | KCNK3 inh conf 137 | KCNK3 uninduced inactive
O=S(=O)(Nc1ccc(-n2cccc2)cc1)c1ccc(Cl)c(Cl)c1	KCNQ1 block 10 | KCNQ1 inh valid 106 | CHO Tl flux inactive | KCNQ1 ephys val inactive | KCNQ2 inh 117% | KCNQ1 KCNE1 spec 162%
CCCn1c(=O)c(C(=O)NCCc2ccc(OC)c(OC)c2)c(O)c2ccccc21	KCNK3 inh -10.6, KCNQ1 block 9 | KCNQ1 inh valid 79.5 | CHO Tl flux inactive | KCNQ2 inh 101.3% | KCNQ1 KCNE1 spec 63.0% | KCNK3 inh conf 107.0 | KCNK3 uninduced 0.159
O=C(c1ccc2c(c1)N(Cc1ccccc1)CCS2)N1CCCCC1	Kir21 inh -5.8, KCNK3 inh -9.9 | hERG ctr inactive | KCNK9 inh-2 inactive | Kir21 ephys inh inactive | KCNK3 inh conf 124 | KCNK3 uninduced 0.13
CCc1ccc(C(C)NC(=S)NC2CCCCC2)cc1 (stereo not drawn)	none
COc1cccc(C(=O)Nc2cccc(-c3ccccc3)c2)c1	KCNK3 inh -12, KCNQ1 block 9 | KCNQ1 inh valid 148 | CHO Tl flux inactive | KCNQ1 ephys val inactive | KCNQ2 inh 99% | KCNQ1 KCNE1 spec active | KCNK3 inh conf 113 | KCNK3 uninduced inactive
CCn1c(=NC(=O)C2COc3ccccc3O2)sc2c(OC)ccc(OC)c21 (stereo not drawn)	KCNK3 inh -10.1, KCNK9 inh-1 -6.61, KCNQ1 block 7 | KCNQ1 inh valid 79.5 | CHO Tl flux inactive | KCNQ2 inh 81.7% | KCNQ1 KCNE1 spec 125.5% | KCNK3 inh conf 112.0 | KCNK3 uninduced inactive
Cc1ccc(CNCC(O)(c2ccccc2)c2ccc(Cl)cc2)cc1 (stereo not drawn)	KCNQ1 block 6 | KCNQ1 inh valid 116 | CHO Tl flux inactive | KCNQ1 ephys val inactive | KCNQ2 inh 92% | KCNQ1 KCNE1 spec 42%
CCCCCn1c(CN2CCN(c3cccc(Cl)c3)CC2)nc2c1c(=O)n(C)c(=O)n2C	none
Cc1noc(C)c1COC(=O)CCN1c2ccccc2Sc2ccccc21	Kir21 inh -7.3, KCNK3 inh -9.7 | hERG ctr inactive | KCNK9 inh-2 inactive | Kir21 ephys inh 10% | KCNK3 inh conf 126 | KCNK3 uninduced 0.14
Cc1cc(OCC(=O)Nc2ccccc2N2CCCC2)ccc1C(C)C	KCNK3 inh -9, KCNQ1 block 9 | KCNQ1 inh valid 72.5 | CHO Tl flux inactive | KCNQ2 inh 82.3% | KCNQ1 KCNE1 spec 99.5% | KCNK3 inh conf 111.7 | KCNK3 uninduced inactive
COC(=O)C(Cc1ccc(O)cc1)NC(=O)C12CC3CC(CC(C3)C1)C2 (stereo not drawn)	KCNQ1 block 14 | KCNQ1 inh valid 43.5 | CHO Tl flux inactive | KCNQ2 inh inactive | KCNQ1 KCNE1 spec inactive
CN(C)c1ccc(C(=O)c2ccc(O)cc2O)cc1	none | hERG ctr inactive | KCNK9 inh-2 inactive | Kir21 ephys inh inactive
COc1ccc(C(CCN(Cc2ccc(OC)c(OC)c2)C(C)=O)C(C)C)cc1 (stereo not drawn)	none
COc1ccc(CCNC(C(=O)Nc2cc(C)cc(C)c2)c2ccccc2)cc1 (stereo not drawn)	KCNK3 inh -14, KCNQ1 block 12 | KCNQ1 inh valid 87.5 | CHO Tl flux 0.369 | KCNQ2 inh 122.3% | KCNQ1 KCNE1 spec 143.5% | KCNK3 inh conf 117.7 | KCNK3 uninduced 0.139
Cc1cc(C)n(-c2cc(C(C)(C)C)nc3c(-c4ccccc4)cnn23)n1	KCNK3 inh -13, KCNQ1 block 8 | KCNQ1 inh valid 85 | CHO Tl flux inactive | KCNQ2 inh inactive | KCNQ1 KCNE1 spec 114% | KCNK3 inh conf 108 | KCNK3 uninduced inactive
O=C(C(Cc1ccccc1)n1cccc1)N1CCN(c2cccc(Cl)c2)CC1 (stereo not drawn)	KCNK3 inh -9.2, KCNQ1 block 8 | KCNQ1 inh valid 116 | CHO Tl flux 0.33 | KCNQ2 inh 117% | KCNQ1 KCNE1 spec 158% | KCNK3 inh conf 98 | KCNK3 uninduced 0.14
NC(=O)c1ccsc1NC(=O)COC(=O)Cc1cccc2ccccc12	KCNK3 inh -8.92, KCNQ1 block 9 | KCNQ1 inh valid 110.0 | CHO Tl flux 0.314 | KCNQ2 inh 103.7% | KCNQ1 KCNE1 spec active | KCNK3 inh conf 115.7 | KCNK3 uninduced inactive
NC(=O)c1ccccc1OCC(=O)N1CCC(Cc2ccccc2)CC1	none (no result: Kir21 inh, KCNQ1 pot, KCNK9 inh-1, KCNQ1 block, hERG rescue)
COc1cc(NS(=O)(=O)c2ccc(Nc3nc(-c4ccccc4)cs3)cc2)nc(OC)n1	none | hERG ctr inactive | KCNK9 inh-2 inactive | Kir21 ephys inh inactive
COC(=O)c1cc(C(=O)NNC(=O)c2ccc3c(c2)OCO3)cc([N+](=O)[O-])c1	none (no result: Kir21 inh, KCNQ1 pot, KCNK9 inh-1, KCNQ1 block, hERG rescue)
O=C1c2ccccc2C(=O)N1Cc1cnc(N2CCN(c3ccccc3)CC2)s1	none
CCCCCOC(=O)Cn1c(=O)oc2ccccc21	none
CC(c1ccccc1)N1C(=O)c2ccc(C(=O)Nc3ccc(Br)cc3C(=O)O)cc2C1=O (stereo not drawn)	KCNQ1 block 12 | KCNQ1 inh valid 108 | CHO Tl flux inactive | KCNQ1 ephys val inactive | KCNQ2 inh inactive | KCNQ1 KCNE1 spec 132%
